Laboratory results as given in ChEMBL document CHEMBL2203241, “Natural product-derived antitumor compound phenethyl isothiocyanate inhibits mTORC1 activity via TSC2” (J Nat Prod, 2012).
Active and inactive are the calls of the source. The calls are words filed in the database; no cut-off is given here.

How the values were obtained:
MCF7 [1] = assay: Inhibition of HIF1alpha RNA translation in human MCF7 cells at 10 ug/mL pretreated for 1 hr prior to metabolic labeling by SDS-PAGE analysis; assay type: functional, cell-based
Procedure, shortened: (§1)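 MCF7 cells held 1 h in DMEM without L-glutamine, cysteine and methionine, with 10% dialysed FCS and 2 mM glutamine. Then pretreated 1 h with compound, cycloheximide 10 μg/mL or DMSO, and labelled 2 h with [35S] amino acids (0.75 MBq/mL) plus CoCl2 100 μM. RIPA lysates immunoprecipitated overnight at 4 °C with anti-HIF1α or isotype IgG; SDS-PAGE, phosphorimaging. Three independent experiments.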

MEF [2] = assay: Inhibition of growth in TSC2-deficient MEF cells after 6 days; assay type: functional, cell-based; conditions: Mus musculus, 144 h
Procedure, shortened: (§2)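 Growth assay: p53−/−TSC2−/− and control MEFs plated at 1000 cells/well and treated next day with compound, DMSO or nothing. After 6 days relative cell number read by CellTiter 96 AQueous One, expressed as % of untreated. IC50 from curve fit; mean ± SD of three independent experiments.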

MEF [3] = assay: Inhibition of mTORC1 in PTEN+/+ MEF cells assessed as reduction of p70S6K phosphorylation after 3 hrs by immunoblotting analysis; assay type: cell-based; conditions: Mus musculus
Procedure, shortened: (§3)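 PTEN+/+ and PTEN−/− MEFs exposed to a concentration series, DMSO or nothing for 3 h. Immunoblots for phospho-p70 S6K T389, total p70 S6K and β-actin.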

MEF [4] = assay: Inhibition of growth in wild type MEF cells after 6 days; assay type: functional, cell-based; conditions: Mus musculus, 144 h; procedure, shortened: as §2
mTORC1 (Homo sapiens) [5] = target: T1, mTORC1 (Homo sapiens) (UniProt P42345+Q8N122+Q9BVC4); assay: Inhibition of mTORC1 in human MCF7 cells assessed as reduction of 4E-BP1 phosphorylation after 3 hrs by immunoblotting analysis; assay type: cell-based
T1 sequence (Q8N122 whole entry, looked up, other chains not shown): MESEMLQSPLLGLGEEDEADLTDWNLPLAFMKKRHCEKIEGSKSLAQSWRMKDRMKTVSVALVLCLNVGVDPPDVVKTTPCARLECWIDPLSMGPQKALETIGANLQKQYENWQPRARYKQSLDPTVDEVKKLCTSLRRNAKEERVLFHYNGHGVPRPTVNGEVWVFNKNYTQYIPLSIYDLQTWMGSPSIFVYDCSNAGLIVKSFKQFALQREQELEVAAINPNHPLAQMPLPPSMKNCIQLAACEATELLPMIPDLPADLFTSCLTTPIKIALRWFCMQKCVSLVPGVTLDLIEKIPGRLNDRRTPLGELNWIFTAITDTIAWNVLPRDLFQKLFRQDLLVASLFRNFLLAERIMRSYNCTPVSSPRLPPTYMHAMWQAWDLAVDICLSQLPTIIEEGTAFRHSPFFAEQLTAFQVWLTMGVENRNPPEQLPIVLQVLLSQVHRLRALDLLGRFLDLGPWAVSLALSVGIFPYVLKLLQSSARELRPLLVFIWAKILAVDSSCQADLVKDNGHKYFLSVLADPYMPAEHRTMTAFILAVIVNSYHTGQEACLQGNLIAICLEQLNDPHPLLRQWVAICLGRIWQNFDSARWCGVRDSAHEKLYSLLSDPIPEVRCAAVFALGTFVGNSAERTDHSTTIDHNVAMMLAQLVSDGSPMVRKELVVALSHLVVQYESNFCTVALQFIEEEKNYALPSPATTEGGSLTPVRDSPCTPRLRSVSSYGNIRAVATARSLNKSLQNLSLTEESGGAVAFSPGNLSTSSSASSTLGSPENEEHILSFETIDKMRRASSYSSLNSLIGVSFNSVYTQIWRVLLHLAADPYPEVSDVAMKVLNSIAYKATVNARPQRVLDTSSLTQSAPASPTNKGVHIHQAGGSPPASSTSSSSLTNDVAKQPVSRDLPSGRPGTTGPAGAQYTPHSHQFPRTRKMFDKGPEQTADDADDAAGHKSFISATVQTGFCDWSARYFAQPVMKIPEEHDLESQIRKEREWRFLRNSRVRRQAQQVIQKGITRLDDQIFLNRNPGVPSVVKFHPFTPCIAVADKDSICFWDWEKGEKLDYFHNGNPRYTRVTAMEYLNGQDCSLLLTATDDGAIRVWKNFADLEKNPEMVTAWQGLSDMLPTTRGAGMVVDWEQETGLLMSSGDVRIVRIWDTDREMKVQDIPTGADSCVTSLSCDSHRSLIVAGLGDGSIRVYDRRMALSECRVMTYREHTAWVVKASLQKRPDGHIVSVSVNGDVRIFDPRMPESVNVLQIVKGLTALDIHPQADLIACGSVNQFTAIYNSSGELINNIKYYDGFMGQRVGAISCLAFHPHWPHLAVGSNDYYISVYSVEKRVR
T1 sequence (Q9BVC4 whole entry, looked up, other chains not shown): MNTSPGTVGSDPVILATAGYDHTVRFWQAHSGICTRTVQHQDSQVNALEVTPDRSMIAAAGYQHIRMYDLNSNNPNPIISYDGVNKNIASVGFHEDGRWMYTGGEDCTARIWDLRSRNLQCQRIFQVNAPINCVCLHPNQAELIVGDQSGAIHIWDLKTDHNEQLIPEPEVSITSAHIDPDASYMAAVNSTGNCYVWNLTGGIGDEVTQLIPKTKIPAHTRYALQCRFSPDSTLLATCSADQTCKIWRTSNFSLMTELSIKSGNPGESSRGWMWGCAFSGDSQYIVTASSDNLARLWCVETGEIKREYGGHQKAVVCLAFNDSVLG
Procedure, shortened: (§4)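 MCF7 cells exposed to a concentration series, DMSO or nothing for 3 h, then immunoblotted. Repeated measures ANOVA with Tukey's test.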

MEF [6] = assay: Inhibition of mTORC1 in MEF cells assessed as reduction of p70S6K phosphorylation at threonine 389 at 2.5 to 5 uM after 3 hrs by immunoblotting analysis; assay type: cell-based; conditions: Mus musculus; procedure, shortened: as §3
MEF [7] = assay: Inhibition of mTORC1 in PTEN-/- MEF cells assessed as reduction of p70S6K phosphorylation after 3 hrs by immunoblotting analysis; assay type: cell-based; conditions: Mus musculus; procedure, shortened: as §3
MEF [8] = assay: Increase in mTORC2 activity in p53-/-TSC2-/- MEF cells assessed as […] in NDRG1 phosphorylation at threonine 346 after 3 hrs by immunoblotting analysis; assay type: cell-based; conditions: Mus musculus
Procedure, shortened: (§5)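 p53−/−TSC2+/+ and p53−/−TSC2−/− MEFs in standard serum-containing medium exposed to compound, DMSO (matched to 20 μM) or nothing for 3 h. Immunoblots probed for phospho-AKT S473, total AKT, phospho-NDRG1 T346 and total NDRG1, with HSC70 as loading control.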

MEF [9] = assay: Increase in mTORC2 activity in p53-/-TSC2-/- MEF cells assessed as […] of Akt phosphorylation at serine 473 after 3 hrs by immunoblotting analysis; assay type: cell-based; conditions: Mus musculus; procedure, shortened: as §5
MCF7 [10] = assay: Inhibition of Akt phosphorylation at threonine 308 in human MCF7 cells at 20 uM after 4 hrs by immunoblotting analysis; assay type: cell-based
Procedure, shortened: (§6)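 MCF7 cells given 20 μM compound or DMSO for up to 4 h. Immunoblots for phospho-AKT T308, phospho-AKT S473, total AKT and β-actin. Phospho signals normalised to total AKT; total AKT normalised to β-actin. Mean ± SD of three independent experiments; repeated measures ANOVA with Tukey's test.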

mTORC1 (Homo sapiens) [11] = target: T1, mTORC1 (Homo sapiens); assay: Inhibition of mTORC1 in human MCF7 cells assessed as reduction of p70S6K phosphorylation at 20 uM after 15 mins by immunoblotting analysis; assay type: cell-based
Procedure, shortened: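 MCF7 cells exposed to 20 μM compound or DMSO over a time course; p70 S6K phosphorylation read by immunoblotting.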

MEF [12] = assay: Inhibition of mTORC1 in p53-/-TSC+/+ MEF cells assessed as reduction of p70S6K phosphorylation after 3 hrs by immunoblotting analysis; assay type: cell-based; conditions: Mus musculus
Procedure, shortened: (§7)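 p53−/−TSC2+/+ and p53−/−TSC2−/− MEFs in standard serum-containing medium exposed to a concentration series, DMSO (matched to 20 μM) or nothing for 3 h. Immunoblots for phospho-p70 S6K T389, total p70 S6K and β-actin. Mean ± SD of three independent experiments; ANOVA with Tukey's test within each line, t test between lines.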

MCF7 [13] = assay: Increase in mTORC2 activity in human MCF7 cells induction of Akt phosphorylation at serine 473 after 4 hrs by immunoblotting analysis; assay type: cell-based; procedure, shortened: as §6
MEF [14] = assay: Effect on mTORC2 in p53-/-TSC2+/+ MEF cells assessed as Akt phosphorylation at serine 473 after 3 hrs by immunoblotting analysis; assay type: cell-based; conditions: Mus musculus; procedure, shortened: as §5
[15] = target: T2, Hypoxia inducible factors; HIF-1-alpha, HIF-2-alpha (Homo sapiens, UniProt Q16665+Q99814); assay: Inhibition of Serine/threonine-protein kinase mTOR complex 1-mediated HIF1alpha RNA translation in human MCF7 cells pretreated for 1 hr prior to metabolic labeling by SDS-PAGE analysis; assay type: cell-based; procedure, shortened: as §1
[16] = target: AMP-activated protein kinase, AMPK (Homo sapiens) (UniProt P54646+O43741+P54619+Q9UGJ0+Q9Y478+Q13131+Q9UGI9); assay: Induction of AMPK phosphorylation at threonine 172 in human MCF7 cells after 3 hrs by immunoblotting analysis; assay type: cell-based
MEF [17] = assay: Effect on mTORC2 in p53-/-TSC2+/+ MEF cells assessed as as NDRG1 phosphorylation at threonine 346 after 3 hrs by immunoblotting analysis; assay type: cell-based; conditions: Mus musculus; procedure, shortened: as §5
[18] = target: T2, Hypoxia inducible factors; HIF-1-alpha, HIF-2-alpha; assay: Inhibition of Serine/threonine-protein kinase mTOR complex 1-mediated HIF1alpha RNA translation in human MCF7 cells at 20 uM pretreated for 1 hr prior to metabolic labeling by SDS-PAGE analysis; assay type: cell-based; procedure, shortened: as §1
[19] = target: Mitogen-activated protein kinase; ERK1/ERK2 (Homo sapiens) (UniProt P27361+P28482); assay: Induction of ERK1/2 phosphorylation at threonine 202/tyrosine 204 in human MCF7 cells after 3 hrs by immunoblotting analysis; assay type: cell-based
Mitogen-activated protein kinase; ERK1/ERK2 (Homo sapiens), sequence (P27361 whole entry, looked up): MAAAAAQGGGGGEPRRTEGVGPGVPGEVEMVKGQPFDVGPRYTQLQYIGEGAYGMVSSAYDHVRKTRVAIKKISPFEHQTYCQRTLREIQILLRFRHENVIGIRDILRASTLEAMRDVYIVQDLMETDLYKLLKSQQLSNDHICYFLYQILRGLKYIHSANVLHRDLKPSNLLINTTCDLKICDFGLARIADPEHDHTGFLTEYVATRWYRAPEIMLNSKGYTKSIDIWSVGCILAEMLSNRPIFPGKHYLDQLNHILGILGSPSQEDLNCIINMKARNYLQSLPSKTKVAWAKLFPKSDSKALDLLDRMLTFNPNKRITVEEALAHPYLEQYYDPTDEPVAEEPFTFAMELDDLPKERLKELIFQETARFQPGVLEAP
Mitogen-activated protein kinase; ERK1/ERK2 (Homo sapiens), sequence (P28482 whole entry, looked up): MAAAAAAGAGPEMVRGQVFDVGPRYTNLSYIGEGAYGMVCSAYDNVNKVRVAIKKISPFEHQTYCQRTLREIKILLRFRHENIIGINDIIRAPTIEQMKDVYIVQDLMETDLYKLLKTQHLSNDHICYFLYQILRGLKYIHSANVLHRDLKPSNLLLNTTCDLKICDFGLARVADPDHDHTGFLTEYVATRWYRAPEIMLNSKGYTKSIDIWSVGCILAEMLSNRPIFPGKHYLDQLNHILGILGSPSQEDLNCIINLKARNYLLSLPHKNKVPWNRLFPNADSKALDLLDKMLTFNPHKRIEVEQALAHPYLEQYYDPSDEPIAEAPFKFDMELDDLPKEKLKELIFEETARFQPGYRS

mTORC1 (Homo sapiens) [20] = target: T1, mTORC1 (Homo sapiens); assay: Inhibition of mTORC1 in human MCF7 cells assessed as reduction of p70S6K phosphorylation at threonine 389 after 3 hrs by immunoblotting analysis; assay type: cell-based; procedure, shortened: as §4
MCF7 [21] = assay: Induction of Akt phosphorylation at threonine 308 in human MCF7 cells after 4 hrs by immunoblotting analysis relative to total Akt; assay type: cell-based; procedure, shortened: as §6
MEF [22] = assay: Inhibition of mTORC1 in p53-/-TSC2+/+ MEF cells assessed as reduction of p70S6K phosphorylation at threonine 389 after 3 hrs by immunoblotting analysis; assay type: cell-based; conditions: Mus musculus; procedure, shortened: as §7
MEF [23] = assay: Inhibition of mTORC1 in p53-/-TSC2-/- MEF cells assessed as reduction of p70S6K phosphorylation at threonine 389 after 3 hrs by immunoblotting analysis; assay type: cell-based; conditions: Mus musculus; procedure, shortened: as §7

Structure (SMILES): C[C@@H]1C[C@@H]([C@H](O)CC2CC(=O)NC(=O)C2)C(=O)[C@@H](C)C1
- inhibition (MCF7 [1]): Active

Structure (SMILES): S=C=NCCc1ccccc1 [PHENETHYLISOTHIOCYANATE]
- IC50 (MEF [2]): 8 µM
- inhibition (MEF [3]): Active
- IC50 (MEF [4]): 4.7 µM
- inhibition (mTORC1 (Homo sapiens) [5]): Active
- inhibition (MEF [6]): Active
- inhibition (MEF [7]): Active
- Activity (MEF [8]): Active
- Activity (MEF [9]): Active
- inhibition (MCF7 [10]): inactive
- inhibition (mTORC1 (Homo sapiens) [11]): Active
- inhibition (MEF [12]): Active
- Activity (MCF7 [13]): Active
- Activity (MEF [14]): inactive
- IC50 [15]: 7.5 µM
- Activity [16]: inactive
- Activity (MEF [17]): inactive
- inhibition [18]: Active
- Activity [19]: Active
- inhibition (mTORC1 (Homo sapiens) [20]): Active
- fold change (FC) (MCF7 [21]): 3
- inhibition (MEF [22]): Active
- inhibition (MEF [23]): inactive
